Screening results as filed in PubChem BioAssay.
UPR XBP1 act = activators of adaptive arm of unfolded protein response (XBP1) | CHO-XBP1 luciferase reporter, IRE1-XBP1 UPR activation, luminescence; percent of tunicamycin response, DMSO as zero | activation, % at 20 µM | 330,000 tested, 0.33% active | AID 463104;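 active = versus positive control, 20 µM dose yields 30% or more activation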;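 also: 100% = tunicamycin at 10 µg/mL and 0% = DMSO only wells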
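Assay system: IRE1-XBP1 luciferase reporter CHO line. Input: 1000 cells/well. Buffer or medium: F12 with 10% serum. Doses: 20 µM, 1% DMSO. Times: overnight seeding at 37 °C, 6 h compound treatment at 37 °C. Technique: Steady-Glo luciferase glow luminescence, 10 min after reagent addition.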
697 NFkB inh = lowers PMA/ionomycin-induced NF-kB signal in 697 B cells | 697 B-cell NF-kB luciferase reporter, 16 h | inhibition, % at 4 µM | 330,000 tested, 0.33% active | AID 435022; in the data active = inhibition above about 35%
CHOP UPR activ = activators of apoptotic arm of unfolded protein response (CHOP); AID 449763; 330,000 tested, 0.34% active; CHO-CHOP luciferase reporter, UPR activation, luminescence; percent of tunicamycin response over DMSO baseline; activation, % at 10 µM;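 active = at 10 µM dose, activation of 40% or more, normalized to positive control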;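 also: 100% = tunicamycin at 10 µg/mL and 0% = DMSO alone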
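System: CHO-CHOP luciferase reporter cell line | Buffer or medium: F12 medium containing 10% fetal bovine serum | Doses: One dose, 10 µM in 0.5% DMSO | Times: 6 h compound exposure at 37 °C after overnight seeding | Signal: Luciferase luminescence | Read-out: % activation vs tunicamycin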
Jurkat NFkB inh = lowers PMA/ionomycin-induced NF-kB signal in Jurkat cells. PMA/ionomycin-induced NF-kB luciferase reporter, luminescence. inhibition, % at 4 µM. 330,000 tested, 0.53% active; in the data active = inhibition above about 50%
CHOP inhibitor = inhibitors of CHOP induction in ER stress response; CHO-K1 CHOP-promoter luciferase, tunicamycin-induced, 15-18 h; inhibition, % at 10 µM; 220,000 tested, 3.8% active; AID 2732;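 active = compounds that reduced the stress-induced luciferase reporter signal by more than about 70% of percent inhibition, limit read from the data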;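 also: 0% = tunicamycin plus vehicle and 100% = wells without tunicamycin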
* marks the source's active call; other numbers are inactive results; · = no result shown. This is one part of a sample in which hits are shown more often than they occur.

SMILES	UPR XBP1 act	697 NFkB inh	CHOP UPR activ	Jurkat NFkB inh	CHOP inhibitor
Cc1ccc(S(=O)(=O)ON2C(=O)c3ccccc3C2=O)c(C)c1	·	·	·	·	93.6*
CCN1CCN(CCOc2ccc(Cl)cc2)CC1	-2.4	12.2	1.0	-7.1	-9.4
Cc1ccc(C(=O)/C=C/Nc2cccc(O)c2)cc1	-8.9	-109.4	-4.7	-69.5	60.2
C=Cc1ccc(N=Cc2c(O)ccc3ccccc23)cc1	0.1	-3.7	3.5	-4.3	·
Cc1ccc(OCC(=O)Nc2cccc(-c3nnc(-c4ccccc4)o3)c2)c(C)c1	1.1	-2.6	3.2	-1.6	14.0
COc1ccc(Cn2c(C(F)(F)F)ccc(C(N)=O)c2=O)cc1	9.1	-20.3	0.7	-6.3	26.5
CCCCCn1c(Sc2nc3ccccc3s2)nc2c1c(=O)[nH]c(=O)n2C	8.5	-37.5	0.5	3.4	75.7*
Nc1nc(N)nc(-c2ccc(Oc3ccccc3)cc2)n1	-1.1	-23.8	-0.9	-15.6	9.0
O=C(Nc1ccc(Cl)c(Cl)c1)OCCNC(=O)c1cccc(Cl)c1	-1.1	15.0	-1.2	-15.8	62.5
Fc1ccc(-n2nnc(-c3cnc4ccccc4c3)n2)cc1	-8.4	-154.7	-6.9	-46.0	71.5*
CCOC(=O)c1cnc2c(C)cc(Cl)cc2c1N1CCN(C)CC1	-6.0	-0.6	3.0	6.1	·
COc1ccc(-c2nc(-c3ccc(O)cc3O)cs2)cc1OC	·	·	·	·	85.1*
S=C(NCCC(c1ccccc1)c1ccccc1)Nc1ccc(Cl)cc1	-1.0	-4.8	0.5	-4.1	78.0*
Cc1ccc(NC(=O)C(OC(=O)c2ccc(NC(N)=O)cc2)c2ccccc2)cc1Cl (stereo not given)	-2.5	-8.9	0.1	15.1	91.3*
COc1ccc(-c2nc(N)ncc2-c2csc(C)n2)c(O)c1	0.1	-7.0	-0.2	-3.2	73.2*
O=C(CCc1ccccc1)N=C1SC2CS(=O)(=O)CC2N1c1ccccc1 (stereo not given)	-2.4	11.0	3.6	9.1	·
COc1cc2c(cc1OC)C(c1ccc(-c3ccccc3Cl)o1)=NCC2	-1.8	-4.8	-1.4	25.9	42.1
CC(=O)c1ccc(NS(=O)(=O)c2ccc(N/C=C/C(=O)c3ccc(F)cc3)cc2)cc1	-0.6	9.8	4.8	-6.8	10.7
O=C(OC(C(=O)NCc1ccco1)C(OC(=O)c1ccccc1)C(=O)NCc1ccco1)c1ccccc1 (stereo not given)	-1.5	8.7	0.2	4.9	94.3*
CCCn1c(SCC(=O)Nc2nc3c(s2)CCCC3)nc2c1c(=O)n(C)c(=O)n2C	-0.7	-7.9	-2.4	24.7	71.3*
O=C(NC1CCCCC1)C(c1cccs1)N(C(=O)Cc1c[nH]c2ccccc12)c1ccc(F)cc1 (stereo not given)	5.6	18.3	-1.4	5.0	91.0*
COc1cc(-c2nc(CN(C)Cc3nnc(C)o3)c(C)o2)ccc1F	-0.9	30.3	2.2	6.4	-5.0
CCOP(=O)(OCC)c1nc(/C=C/c2ccccc2)oc1NCc1ccccc1	-3.4	-13.8	-1.7	10.7	38.1
Cc1cc(NC(=O)c2ccc3nc(-c4ccccc4)c(-c4ccccc4)nc3c2)no1	13.3	-3.8	7.8	-9.2	78.4*
CC[C@@]12C(=O)N(c3cccc(Cl)c3)C(=O)N1[C@H](c1ccc(Br)cc1)[C@@H]1C(=O)N(C(C)(C)C)C(=O)[C@@H]12	-0.4	10.9	1.8	6.6	·
Cc1cc(C(=O)N/N=C/c2cc(Br)cc(Br)c2OC(=O)c2ccccc2)n[nH]1	5.3	-9.2	6.2	13.7	81.4*
CC(=O)N/C(=C\c1ccc(F)cc1)C(=O)OCc1ccccc1	-3.5	6.0	0.0	10.6	·
CCc1ccc(-c2nc(CN3CCC(C(=O)N4CCN(c5ccccc5)CC4)CC3)c(C)o2)cc1	3.9	8.2	1.8	24.0	98.1*
O=C(NNC(=O)c1cc(-c2ccc(Cl)cc2Cl)nc2ccccc12)Nc1ccccc1	4.6	1.0	3.4	8.9	95.7*
O=c1c2[nH]c3ccccc3c2ncn1CCN1CCNCC1	-0.7	10.6	-0.5	-0.6	89.4*
